Experimental data as given in ChEMBL document CHEMBL1268829, “Design, synthesis and activity of benzothiazole-based inhibitors of NO production in LPS-activated macrophages” (Bioorg Med Chem Lett, 2010).
Active and inactive are the calls of the source. No cut-off for these calls is given here.

Experiments:
RAW264.7 [1] = test: Inhibition of LPS-induced nitric oxide production in mouse RAW264.7 cells at 20 uM after 20 hrs by Griess method; format: functional; conditions: RAW264.7, 20 h
Outline: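 Cells plated at 1 × 10⁵ cells/mL in 10% FBS-DMEM for 24 h, then given 1% FBS medium with compound at 20 μM plus LPS (1 μg/mL) for 20 h. Supernatant nitrite read by Griess reagent at 570 nm against a sodium nitrite standard. Percent inhibition relative to LPS control, n = 3.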

RAW264.7 [2] = test: Inhibition of LPS-induced COX2 expression in mouse RAW264.7 cells at 20 uM treated for 20 hrs during LPS activation by Western blot; format: functional, cell-based
Outline: (§1)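 RAW 264.7 cells given compound (20 μM) during 20 h LPS (1 μg/mL) activation, then washed and lysed. 20 μg lysate protein run on 8% SDS-PAGE and blotted to PVDF. Probed for iNOS, COX-2 and actin, with ECL detection.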

RAW264.7 [3] = test: Inhibition of I-kappaB-alpha degradation in LPS-induced mouse RAW264.7 cells at 20 uM pretreated for 30 mins before LPS challenge for 30 mins by Western blotting; format: cell-based
Outline: (§2)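 Cells pretreated 30 min with compound at 20 μM, then LPS (1 μg/mL) for 30 min. Cytoplasmic IκB-α and nuclear p65 measured by Western blot. Levels normalized to PARP.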

RAW264.7 [4] = test: Inhibition of LPS-induced COX2 mRNA expression in mouse RAW264.7 cells at 20 uM treated after LPS challenge by RT-PCR; format: functional, cell-based
Outline: (§3)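 Cells at 1.8 × 10⁶ per 60 mm dish stimulated 6 h with LPS (1 μg/mL) with or without compound (20 μM). Total RNA taken for RT-PCR of iNOS, COX-2 and β-actin: 25 cycles of 94 °C, 55 °C and 72 °C, 30 s each. Products resolved on 2% agarose.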

RAW264.7 [5] = test: Inhibition of LPS-induced COX2 mRNA expression in mouse RAW264.7 cells at 20 uM pretreated for 6 hrs before LPS challenge by RT-PCR; format: functional, cell-based
RAW264.7 [6] = test: Inhibition of LPS-induced iNOS mRNA expression in mouse RAW264.7 cells at 20 uM pretreated for 6 hrs before LPS challenge by RT-PCR; format: functional, cell-based
RAW264.7 [7] = test: Inhibition of LPS-induced iNOS expression in mouse RAW264.7 cells at 20 uM treated for 20 hrs during LPS activation by Western blot; format: functional, cell-based; outline: as §1
RAW264.7 [8] = test: Inhibition of LPS-induced nitric oxide production in mouse RAW264.7 cells after 20 hrs by Griess method; format: functional, cell-based; conditions: RAW264.7, 20 h
Outline: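 Cells plated at 1 × 10⁵ cells/mL in 10% FBS-DMEM for 24 h, then switched to 1% FBS medium. Incubated 20 h with LPS (1 μg/mL) with or without compound. Supernatant nitrite read with Griess reagent, 10 min at room temperature, absorbance 570 nm, against a sodium nitrite standard. IC₅₀ from dose–response curve.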

RAW264.7 [9] = test: Inhibition of sNFkappaB nuclear translocation in LPS-induced mouse RAW264.7 cells at 20 uM pretreated for 30 mins before LPS challenge for 30 mins by Western blotting; format: cell-based; outline: as §2
RAW264.7 [10] = test: Inhibition of LPS-induced iNOS mRNA expression in mouse RAW264.7 cells at 20 uM treated after LPS challenge by RT-PCR; format: functional, cell-based; outline: as §3

Row | SMILES | inhibition at 20 µM (RAW264.7 [1]) [%] | IC50 (RAW264.7 [8]) [µM] | also measured
1 | c1ccc(COc2cccc3scnc23)cc1 | 12.3 |  | 
2 | COc1ccc(/C=C/C(=O)N(Cc2ccccc2)c2ccccc2COc2cccc3scnc23)cc1OC | 39.8 | 20.9 | inhibition (RAW264.7 [2]): Active; inhibition (RAW264.7 [3]): Active; inhibition (RAW264.7 [4]): inactive; inhibition (RAW264.7 [5]): Active; inhibition (RAW264.7 [6]): Active; inhibition (RAW264.7 [7]): Active; inhibition (RAW264.7 [9]): Active; inhibition (RAW264.7 [10]): inactive
3 | Nc1nc2c(O)cccc2s1 | 11.4 |  | 
4 | Nc1ccccc1COc1cccc2scnc12 | 15.2 |  | 
5 | O=C(Cc1ccc2c(c1)OCO2)Nc1ccccc1COc1cccc2scnc12 | 32.5 | 72.3 | 
6 | O=C(Cc1ccc2c(c1)OCO2)N(Cc1ccccc1)c1ccccc1COc1cccc2scnc12 | 54.9 | 21.2 | 
7 | Nc1cccc(COc2cccc3scnc23)c1 | 32.9 |  | 
8 | O=C(Cc1ccc2c(c1)OCO2)Nc1cccc(COc2cccc3scnc23)c1 | 58.9 | 23.6 | 
9 | CC(=O)Nc1ccccc1COc1cccc2scnc12 | 3.7 |  | 
10 | COc1ccc2[nH]cc(CC(=O)Nc3cccc(COc4cccc5scnc45)c3)c2c1 | 75.9 | 4.2 | inhibition (RAW264.7 [2]): Active; inhibition (RAW264.7 [3]): Active; inhibition (RAW264.7 [4]): inactive; inhibition (RAW264.7 [5]): Active; inhibition (RAW264.7 [6]): Active; inhibition (RAW264.7 [7]): Active; inhibition (RAW264.7 [9]): Active; inhibition (RAW264.7 [10]): inactive
11 | COc1ccc2[nH]cc(CC(=O)Nc3ccccc3COc3cccc4scnc34)c2c1 | 36.4 |  | 
12 | COc1cccc2scnc12 | 18.6 |  | 
13 | c1ccc(CNc2ccccc2COc2cccc3scnc23)cc1 | 55.8 | 17.2 | inhibition (RAW264.7 [2]): Active; inhibition (RAW264.7 [3]): Active; inhibition (RAW264.7 [4]): inactive; inhibition (RAW264.7 [5]): Active; inhibition (RAW264.7 [6]): Active; inhibition (RAW264.7 [7]): Active; inhibition (RAW264.7 [9]): Active; inhibition (RAW264.7 [10]): inactive
14 | Oc1cccc2scnc12 | 8.6 |  | 
15 | COc1ccc(CCC(=O)Nc2ccccc2COc2cccc3scnc23)cc1OC | 11.6 |  | 
16 | Cc1ccc(COc2cccc3sc(N)nc23)cc1 | 14.4 |  | 
17 | Cc1ccc(COc2cccc3scnc23)cc1 | 10.4 |  | 
18 | COc1ccc(/C=C/C(=O)Nc2ccccc2COc2cccc3scnc23)cc1OC | 44.7 |  | 
19 | CS(=O)(=O)Nc1ccccc1COc1cccc2scnc12 | 0.4 |  | 
